Reference: ChEMBL document CHEMBL4014310, “Selective IKur Inhibitors for the Potential Treatment of Atrial Fibrillation: Optimization of the Phenyl Quinazoline Series Leading to Clinical Candidate 5-[5-Phenyl-4-(pyridin-2-ylmethylamino)quinazolin-2-yl]pyridine-3-sulfonamide” (J Med Chem, 2017)
Calls of active or inactive are those of the source. No cut-off for these calls is given here.

Key:
[1] = Plasma concentration in methoxamine-sensitised rabbit at 3 mg/kg, iv administered as 20 mins infusion; type: ADME, organism-based, Oryctolagus cuniculus
Canis familiaris [2] = test: Effect on QTc interval in pacing-induced mongrel dog heart failure model at 0.1 to 0.3 mg/kg, po; type: organism-based, Canis lupus familiaris; conditions: in vivo
Outline: (§1)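 Simultaneous atrio-ventricular pacing dog model of atrial arrhythmia. Compound was given orally at 0.1 or 0.3 mg/kg in 10% EtOH/40% propylene glycol/50% PEG 400. AF inducibility was scored as mean number of AF inductions and total AF duration, with QTc monitored and plasma concentration measured. n = 7 control, 5 (0.1 mg/kg) and 6 (0.3 mg/kg) dogs.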

[3] = AUC in mouse at 2 mg/kg, iv or 5 mg/kg, po; type: ADME, organism-based; conditions: in vivo
Outline: (§2)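 Single-dose PK study in mouse and rat (2 mg/kg iv, 5 mg/kg po), cynomolgus monkey (1 mg/kg iv and po) and dog (0.1 mg/kg iv, 1 mg/kg po). Dosing vehicle was 1:4:5 EtOH/propylene glycol/PEG400. Clearance, Vss, half-life, Cmax, Tmax, AUC (μM h) and oral %F were derived from plasma levels.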

[4] = AUC in dog at 0.1 mg/kg, iv or 1 mg/kg, po; type: ADME, organism-based, Canis lupus familiaris; conditions: in vivo; outline: as §2
[5] = Half life in dog at 0.1 mg/kg, iv or 1 mg/kg, po; type: ADME, organism-based, Canis lupus familiaris; conditions: in vivo; outline: as §2
Oryctolagus cuniculus [6] = test: Effect on ventricle effective refractory period in methoxamine-sensitised rabbit at 3 mg/kg, iv administered as 10 to 30 mins infusion; type: ADME, organism-based; conditions: in vivo
[7] = Volume of distribution at steady state in dog at 0.1 mg/kg, iv or 1 mg/kg, po; type: ADME, organism-based, Canis lupus familiaris; conditions: in vivo, read-out: Vdss
Outline: (§3)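 Single-dose PK in mouse and rat (2 mg/kg iv, 5 mg/kg po), cynomolgus monkey (1 mg/kg iv and po) and dog (0.1 mg/kg iv, 1 mg/kg po). Dosing vehicle was 1:4:5 EtOH/propylene glycol/PEG400. Parameters reported: clearance, Vss, half-life, Cmax, Tmax, AUC and oral bioavailability.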

[8] = Cmax in cynomolgus monkey at 1 mg/kg, iv or 1 mg/kg, po; type: ADME, organism-based, Macaca fascicularis; conditions: in vivo; outline: as §2
[9] = Inhibition of IKs (unknown origin); parameters: species or system Homo sapiens
[10] = Oral bioavailability in cynomolgus monkey at 1 mg/kg using crystalline form; type: ADME, organism-based, Macaca fascicularis; conditions: in vivo
Outline: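 Oral %F in cynomolgus monkey at 1 mg/kg po, with the compound given as a micronized crystalline suspension rather than the solution vehicle (iv reference dose 1 mg/kg).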

Oryctolagus cuniculus [11] = test: Antiatrial fibrillation activity in methoxamine-sensitised rabbit assessed as increase in atrial effective refractory period at 3 mg/kg, iv administered as 10 mins infusion relative to control; type: functional
Outline: (§4)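 Rabbit, iv dosing at 1 or 3 mg/kg. AERP was measured at 10, 20 and 30 min time points as % prolongation, and plasma compound concentration was measured at the same time points and correlated with the AERP change.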

[12] = AUC in cynomolgus monkey at 1 mg/kg, iv or 1 mg/kg, po; type: ADME, organism-based, Macaca fascicularis; conditions: in vivo; outline: as §2
[13] = Oral bioavailability in dog at 1 mg/kg; type: ADME, organism-based, Canis lupus familiaris; conditions: in vivo; outline: as §3
[14] = Plasma concentration in methoxamine-sensitised rabbit at 1 mg/kg, iv administered as 20 mins infusion; type: ADME, organism-based, Oryctolagus cuniculus
Oryctolagus cuniculus [15] = test: Antiatrial fibrillation activity in methoxamine-sensitised rabbit assessed as increase in atrial effective refractory period at 0.17 mg/kg, iv measured 15 mins post infusion relative to control; type: functional
Outline: (§5)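 Rabbit, iv infusion of compound in DMF (0.17 mg/mL) with a 0.17 mg/kg maintenance dose. AERP was normalized to DMF vehicle, with time counted from the start of the maintenance infusion. Tissues were collected after 30 min. n = 3 rabbits; means ± standard error.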

Oryctolagus cuniculus [16] = test: Antiatrial fibrillation activity in methoxamine-sensitised rabbit assessed as increase in atrial effective refractory period at 1 mg/kg, iv administered as 20 mins infusion relative to control; type: functional; outline: as §4
Oryctolagus cuniculus [17] = test: Antiatrial fibrillation activity in methoxamine-sensitised rabbit assessed as increase in atrial effective refractory period at 3 mg/kg, iv administered as 20 mins infusion relative to control; type: functional; outline: as §4
Oryctolagus cuniculus [18] = test: Antiatrial fibrillation activity in methoxamine-sensitised rabbit assessed as increase in atrial effective refractory period at 0.17 mg/kg, iv administered as 30 mins infusion relative to control; type: functional; outline: as §5
Oryctolagus cuniculus [19] = test: Antiatrial fibrillation activity in methoxamine-sensitised rabbit assessed as increase in atrial effective refractory period at 1 mg/kg, iv administered as 30 mins infusion relative to control; type: functional; outline: as §4
Salmonella typhimurium = test: Genotoxicity in Salmonella typhimurium by Ames test; type: toxicity; conditions: salmonella enterica subsp. enterica serovar typhimurium
[20] = Clearance in mouse at 2 mg/kg, iv or 5 mg/kg, po; type: ADME, organism-based; conditions: in vivo; outline: as §2
Oryctolagus cuniculus [21] = test: Antiatrial fibrillation activity in methoxamine-sensitised rabbit assessed as plasma concentration required to show increase in atrial effective refractory period at 0.17 mg/kg, iv measured 15 mins post infusion; type: functional, organism-based; outline: as §5
Canis familiaris [22] = test: Antiarrhythmic activity in mongrel dog heart failure model assessed as reduction in pacing-induced total atrial fibrillation duration at 0.1 to 0.3 mg/kg, po; type: functional, organism-based; conditions: Canis lupus familiaris; outline: as §1
[23] = Oral bioavailability in cynomolgus monkey at 1 mg/kg; type: ADME, organism-based, Macaca fascicularis; conditions: in vivo; outline: as §2
Oryctolagus cuniculus [24] = test: Antiatrial fibrillation activity in methoxamine-sensitised rabbit assessed as plasma concentration required to show increase in atrial effective refractory period at 0.17 mg/kg, iv administered as 1 min infusion; type: functional, organism-based; outline: as §5
Plasma [25] = test: Plasma concentration in pacing-induced mongrel dog heart failure model at 0.1 mg/kg, po; type: ADME, organism-based, Canis lupus familiaris; conditions: in vivo
Outline: (§6)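 Simultaneous atrio-ventricular pacing dog model used to measure AF inducibility. Dogs were dosed orally at 0.1 mg/kg (n = 5) or 0.3 mg/kg (n = 6) in 10% EtOH/40% propylene glycol/50% PEG 400, and plasma concentration was measured alongside AF inductions and QTc.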

[26] = Cmax in rat at 2 mg/kg, iv or 5 mg/kg, po; type: ADME, organism-based; conditions: in vivo; outline: as §2
Oryctolagus cuniculus [27] = test: Antiatrial fibrillation activity in methoxamine-sensitised rabbit assessed as increase in atrial effective refractory period at 0.17 mg/kg, iv measured 30 mins post infusion relative to control; type: functional; outline: as §5
Oryctolagus cuniculus [28] = test: Antiatrial fibrillation activity in methoxamine-sensitised rabbit assessed as increase in atrial effective refractory period at 3 mg/kg, iv administered as 30 mins infusion relative to control; type: functional; outline: as §4
Plasma [29] = test: Plasma concentration in pacing-induced mongrel dog heart failure model at 0.3 mg/kg, po; type: ADME, organism-based, Canis lupus familiaris; conditions: in vivo; outline: as §6
Oryctolagus cuniculus [30] = test: Antiatrial fibrillation activity in methoxamine-sensitised rabbit assessed as plasma concentration required to show 10% increase in atrial effective refractory period at 0.17 mg/kg, iv administered as 30 mins infusion; type: functional, organism-based; outline: as §5
[31] = Clearance in dog at 0.1 mg/kg, iv or 1 mg/kg, po; type: ADME, organism-based, Canis lupus familiaris; conditions: in vivo; outline: as §2
[32] = Volume of distribution at steady state in rat at 2 mg/kg, iv or 5 mg/kg, po; type: ADME, organism-based; conditions: in vivo, read-out: Vdss; outline: as §3
[33] = Oral bioavailability in rat at 5 mg/kg; type: ADME, organism-based; conditions: in vivo; outline: as §3
Oryctolagus cuniculus [34] = test: Antiatrial fibrillation activity in methoxamine-sensitised rabbit assessed as increase in atrial effective refractory period at 0.17 mg/kg, iv administered as 1 min infusion relative to control; type: functional; outline: as §5

- AUC [3]: 21 µM·h
- AUC [4]: 590 µM·h
- half-life [5]: 51 h
- Vd [7]: 0.2 L/kg
- Cmax [8]: 900 nM
- IC50 [9]: > 10 µM
- bioavailability [10]: 54%
- AUC [12]: 11 µM·h
- bioavailability [13]: 64%
- clearance [20]: 10.6 mL/min/kg
- bioavailability [23]: 100%
- concentration (Plasma [25]): 470 nM
- Cmax [26]: 7900 nM
- concentration (Plasma [29]): 1840 nM
- clearance [31]: 0.05 mL/min/kg
- Vd [32]: 0.9 L/kg
- bioavailability [33]: 100%
Compound: NS(=O)(=O)c1cncc(-c2nc(NCc3ccccn3)c3c(-c4ccccc4)cccc3n2)c1 [BMS-919373]
- concentration at 20 min [1]: 3600 nM
- Activity (Canis familiaris [2]): Non-Toxic
- Activity (Oryctolagus cuniculus [6]): Non-Toxic
- Activity (Oryctolagus cuniculus [11]): 10.8%
- concentration at 20 min [14]: 1100 nM
- Activity (Oryctolagus cuniculus [15]): 9.5%
- Activity (Oryctolagus cuniculus [16]): 10.6%
- Activity (Oryctolagus cuniculus [17]): 16.2%
- Activity (Oryctolagus cuniculus [18]): 12.7%
- Activity (Oryctolagus cuniculus [19]): 10.7%
- Activity (Salmonella typhimurium): Non-Toxic
- Cp (Oryctolagus cuniculus [21]): 0.1 µM
- Activity (Canis familiaris [22]): Active
- Cp (Oryctolagus cuniculus [24]): 0.42 µM
- Activity (Oryctolagus cuniculus [27]): 11.4%
- Activity (Oryctolagus cuniculus [28]): 21.6 - 22%
- Cp (Oryctolagus cuniculus [30]): 0.15 µM
- Activity (Oryctolagus cuniculus [34]): 9.9%
